Reference: article PMC4629852 (Nature chemical biology, 2015)
Values belong to the molecule of their own block, whether it stands above or below them.

Assays:
[1] = biological target: T1, ERRα (Homo sapiens, UniProt P11474); assay: ERRα degradation in MCF-7 cells by immunoblotting; type: cell-based
T1 sequence (P11474 1-423): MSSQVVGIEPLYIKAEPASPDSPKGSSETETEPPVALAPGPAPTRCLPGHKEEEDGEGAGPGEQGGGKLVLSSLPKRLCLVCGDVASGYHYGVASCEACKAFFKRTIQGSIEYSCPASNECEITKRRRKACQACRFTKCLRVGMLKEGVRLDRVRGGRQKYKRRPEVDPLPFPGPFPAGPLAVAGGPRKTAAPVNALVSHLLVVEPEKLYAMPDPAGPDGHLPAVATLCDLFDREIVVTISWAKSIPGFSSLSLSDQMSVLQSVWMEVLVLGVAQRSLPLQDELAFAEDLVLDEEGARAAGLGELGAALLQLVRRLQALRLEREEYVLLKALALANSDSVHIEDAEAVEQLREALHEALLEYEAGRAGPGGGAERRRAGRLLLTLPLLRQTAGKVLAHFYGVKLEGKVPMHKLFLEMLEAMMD
In short: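 MCF7 cells were grown in DMEM/F12 + 10% FBS at 37 °C, 5% CO₂. They were seeded at 70% confluency, attached overnight, then treated with test compound for 8 h. An optional 1 h pretreatment with 1 μM epoxomicin preceded compound. Lysates were BCA-normalised, run on 4–12% gels, transferred to PVDF, milk-blocked and probed overnight with anti-ERRα.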

[2] = test system: HIF1α; assay: ODD-luciferase assay of HIF1α processing by VHL; type: cell-based
[3] = biological target: T1, ERRα; assay: Expression proteomics in MCF-7 cells; type: cell-based; conditions: MCF-7, 100 nM and 500 nM, 4, 8 or 24 h
In short: (§1)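 MCF-7 cells were plated 1 day before treatment at 1 × 10⁶ cells/well in MEM + 10% FBS + 1% NEAA + sodium pyruvate. They were treated in biological duplicate for the indicated times, scraped into ice-cold PBS and lysed in 2% SDS (95 °C, 3 min). Benzonase digestion followed (37 °C, 1.5 h), then BCA. Proteins were reduced with DTT, alkylated with iodoacetamide, gel-separated, trypsin-digested and quantified by LC-MS/MS.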

[4] = biological target: T2, BCR (Homo sapiens, UniProt P11274); assay: Expression proteomics in MCF-7 cells; type: cell-based; conditions: MCF-7, 500 nM, prolonged incubation, P < 0.05
T2 sequence (P11274 1-1271): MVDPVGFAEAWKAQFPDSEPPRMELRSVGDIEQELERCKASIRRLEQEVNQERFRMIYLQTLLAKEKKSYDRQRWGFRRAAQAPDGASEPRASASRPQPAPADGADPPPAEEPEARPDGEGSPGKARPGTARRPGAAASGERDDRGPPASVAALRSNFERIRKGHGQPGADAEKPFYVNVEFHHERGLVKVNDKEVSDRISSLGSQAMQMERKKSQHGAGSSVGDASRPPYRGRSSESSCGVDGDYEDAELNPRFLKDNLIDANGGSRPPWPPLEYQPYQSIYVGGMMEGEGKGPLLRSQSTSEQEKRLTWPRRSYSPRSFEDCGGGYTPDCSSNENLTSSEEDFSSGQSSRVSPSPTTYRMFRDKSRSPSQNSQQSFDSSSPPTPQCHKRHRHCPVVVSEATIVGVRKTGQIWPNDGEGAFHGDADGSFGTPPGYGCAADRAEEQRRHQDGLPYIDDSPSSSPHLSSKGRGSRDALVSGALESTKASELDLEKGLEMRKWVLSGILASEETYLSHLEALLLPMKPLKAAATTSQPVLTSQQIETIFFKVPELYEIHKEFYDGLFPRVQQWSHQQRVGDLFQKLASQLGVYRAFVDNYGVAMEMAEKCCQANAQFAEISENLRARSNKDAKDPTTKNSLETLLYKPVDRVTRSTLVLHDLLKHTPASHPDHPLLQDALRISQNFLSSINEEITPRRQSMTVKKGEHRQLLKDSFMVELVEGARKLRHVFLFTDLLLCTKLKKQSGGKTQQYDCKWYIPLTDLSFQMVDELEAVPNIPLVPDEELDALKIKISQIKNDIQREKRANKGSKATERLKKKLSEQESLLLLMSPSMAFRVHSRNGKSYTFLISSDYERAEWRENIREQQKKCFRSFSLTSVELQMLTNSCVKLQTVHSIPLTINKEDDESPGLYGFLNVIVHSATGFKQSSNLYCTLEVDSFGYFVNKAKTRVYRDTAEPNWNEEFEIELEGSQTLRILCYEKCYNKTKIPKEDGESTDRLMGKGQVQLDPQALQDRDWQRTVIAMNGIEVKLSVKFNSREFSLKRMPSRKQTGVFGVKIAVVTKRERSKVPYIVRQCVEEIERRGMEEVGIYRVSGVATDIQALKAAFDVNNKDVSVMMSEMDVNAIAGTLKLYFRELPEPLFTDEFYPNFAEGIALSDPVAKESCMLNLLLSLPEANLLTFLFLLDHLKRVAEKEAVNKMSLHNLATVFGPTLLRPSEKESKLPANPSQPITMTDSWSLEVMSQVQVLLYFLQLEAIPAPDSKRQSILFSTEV
In short: as §1

[5] = biological target: T3, ERRα (Mus musculus, UniProt O08580); assay: In vivo ERRα knockdown in mouse tissues, western blotting; conditions: mice, 100 mg/kg i.p. every 8 h, four doses, ~5 h after last dose, vs vehicle
T3 sequence (O08580 1-422): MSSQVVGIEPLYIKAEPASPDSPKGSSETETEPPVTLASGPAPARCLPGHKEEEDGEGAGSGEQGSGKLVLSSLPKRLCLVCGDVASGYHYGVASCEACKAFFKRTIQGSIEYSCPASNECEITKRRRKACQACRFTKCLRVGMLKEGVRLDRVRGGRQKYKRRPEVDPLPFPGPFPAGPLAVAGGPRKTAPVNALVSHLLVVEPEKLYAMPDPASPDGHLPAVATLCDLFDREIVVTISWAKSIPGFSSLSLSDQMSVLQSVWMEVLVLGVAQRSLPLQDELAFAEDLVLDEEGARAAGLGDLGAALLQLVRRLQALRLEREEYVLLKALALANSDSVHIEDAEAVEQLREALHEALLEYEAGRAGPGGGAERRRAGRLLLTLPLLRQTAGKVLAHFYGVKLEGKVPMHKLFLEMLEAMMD

[6] = biological target: T1, ERRα; assay: In vivo ERRα knockdown in MDA-MB-231 tumor xenografts in mice, western blotting; conditions: 100 mg/kg i.p. every 8 h, four doses, ~5 h after last dose, vs vehicle
[7] = biological target: VHL complex (Homo sapiens, UniProt P40337); assay: Competitive binding fluorescence polarization vs HIF1α-derived peptide
[8] = biological target: T4, RIPK2 (Homo sapiens, UniProt O43353); assay: RIPK2 degradation in THP-1 monocytes by immunoblotting; type: cell-based
In short: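 THP-1 cells were cultured in RPMI 1640 + 10% FBS at 37 °C, 5% CO₂. Cells (5 × 10⁶) were treated with a dose range for 16 h, or at 30 nM for a time course. Options were a 1 h pretreatment with 1 μM epoxomicin, or washout after 4 h with PBS washes and fresh medium. RIPK2 was detected by western blot.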

[9] = test system: THP-1 cells; assay: Cellular toxicity; type: cell-based, human; conditions: any concentration, Supplementary Fig. 7
[10] = biological target: VHL-RIPK2 ternary complex (Homo sapiens, UniProt O43353+P40337); type: binding; conditions: THP-1 lysate
In short: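 THP-1 lysate in Tris/glycerol/MgCl₂/NaCl/vanadate/0.008% NP40 buffer was adjusted to 5 mg ml⁻¹. Lysate (10 mg protein) was incubated with compound at 3, 30 or 300 nM, or DMSO, for 2 h at 4 °C. It was then captured for 2 h at 4 °C on anti-VHL or IgG1κ control agarose beads. Eluates were analysed by immunoblot and LC-MS, as log₂ fold changes over replicates (≥2 unique peptides).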

[11] = biological target: RIPK2 (Homo sapiens, UniProt O43353+P40337); assay: In vitro ubiquitination in reconstituted E1-E2-VHL cascade; type: biochemical
In short: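 Three-stage reaction at room temperature. First, RIPK2 (500 nM final) was autophosphorylated with [³²P]γ-ATP for 10 min in Tris/KCl/Mg/Mn/DTT buffer, pH 7.5. Ubiquitination buffer (2 mM ATP) was then added with VHL (250 nM final) and test compound at various concentrations. Separately, UbE1 (25 nM), Ubc4 (250 nM) and ubiquitin (116 μM) were precharged. The mixtures were combined and quenched over time. ³²P was converted to moles of RIPK2 (five phosphopeptides) and compared with moles of compound.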

[12] = biological target: T5, MAPKAPK3 (Homo sapiens, UniProt Q16644); assay: Kinobeads competition binding; conditions: below the limit of detection
[13] = biological target: T4, RIPK2; assay: Expression proteomics in THP-1 cells; type: cell-based; conditions: THP-1, 30 nM, 6, 18 and 24 h
[14] = biological target: T5, MAPKAPK3; assay: Expression proteomics in THP-1 cells; type: cell-based; conditions: THP-1, 30 nM; of ~7,000 proteins only RIPK2 and MAPKAPK3
In short: (§2)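 THP-1 cells were seeded at 3 × 10⁶ cells/well in RPMI1640 + 10% heat-inactivated FBS. They were exposed to 30 nM test compound for 6, 18 or 24 h; the 18 h arm was run in biological duplicate. Cells were collected on ice, washed twice in cold PBS, snap-frozen and SDS-lysed. Proteins were reduced, alkylated, gel-separated, trypsin-digested and quantified proteome-wide by LC-MS/MS.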

[15] = test system: RIPK3, ABL and TESK; assay: Expression proteomics in THP-1 cells; type: cell-based, human; conditions: THP-1, 30 nM
In short: as §2

decrease in normalized ERRα levels ([1]; MCF-7, 1 h pretreatment with 1 μM epoxomicin): 5% | maximal level of degradation (Dmax) ([1]; MCF-7 cells, 8 h): 86% | stabilization of HIF1α (ODD-luciferase) ([2]; concentrations up to 30 μM): did not stabilize HIF1α | ERRα levels [3]: decreased levels of ERRα | BCR levels [4]: downregulated | reduction of ERRα levels in heart [5]: approximately 44% | reduction of ERRα levels in kidney [5]: approximately 44% | reduction of ERRα levels in MDA-MB-231 tumors [6]: ~39%
SMILES: COc1cc(/C=C2\SC(=O)N(CCOCCC(=O)N[C@H](C(=O)N3C[C@H](O)C[C@H]3C(=O)NCc3ccc(-c4scnc4C)cc3)C(C)(C)C)C2=O)ccc1Oc1ccc(C#N)cc1C(F)(F)F [PROTAC_ERRα]

reduction of ERRα protein levels ([1]; MCF-7, at concentrations at which the active PROTAC reduced ERRα levels by 50%): ~ 20%
SMILES: COc1cc(/C=C2\SC(=O)N(CCOCCC(=O)N[C@H](C(=O)N3C[C@@H](O)C[C@H]3C(=O)NCc3ccc(-c4scnc4C)cc3)C(C)(C)C)C2=O)ccc1Oc1ccc(C#N)cc1C(F)(F)F [PROTAC_ERRα_epi]

SMILES: Cc1ncsc1-c1ccc(CNC(=O)[C@@H]2C[C@@H](O)CN2C(=O)[C@@H](NC(=O)COCCOCCOCCOCCOc2cc3nccc(Nc4ccc5scnc5c4)c3cc2S(=O)(=O)C(C)(C)C)C(C)(C)C)cc1 [PROTAC_RIPK2]
IC50 ([7]; competition with HIF1α-derived peptide for VHL complex): 660 nM | window between RIPK2 degradation and modulation of endogenous VHL function ([8]; RIPK2 degradation vs ODD-luciferase): > 1,000 fold | earliest time at which RIPK2 degradation was observed ([8]; THP-1, 30 nM): 1 h | time at which RIPK2 degradation was nearly complete ([8]; THP-1, 30 nM): 4 h | time for protein levels to recover to pre-treatment levels after removal ([8]; THP-1, 4 h pretreatment with 30 nM, washout): ≤ 24 h | RIPK2 protein levels at high concentration (hook effect) ([8]; THP-1, 16 h, 30 μM): returning to basal levels | Dmax ([8]; THP-1, 16 h, at concentrations of 10 nM and higher): > 95% | stabilization of HIF1α (ODD-luciferase) ([2]; 30 μM): modest stabilization of HIF1α | effect on ODD-luciferase levels ([2]; concentrations up to 3 μM): no effect | cellular toxicity [9]: No cellular toxicity | co-recruitment of RIPK2 over background ([10]; 30 nM): up to 16 fold | change of RIPK2 enrichment ([10]; 300 nM versus 30 nM): reduced by two-fold | stoichiometry (modified RIPK2 to PROTAC) ([11]; 2.0 pmol PROTAC, final time point): 2.0 | modified RIPK2 ([11]; 2.0 pmol PROTAC, final time point (35 min), 500 nM RIPK2): 4.0 pmol | Kd [12]: > 3000 nM | RIPK2 levels [13]: induced the degradation of RIPK2 from 6 h onwards | MAPKAPK3 levels [14]: significantly degraded | levels of other kinases bound (RIPK3, ABL and TESK) [15]: not degraded

binding to VHL ([7]; concentrations up to 10 μM): no binding to VHL | degradation of RIPK2 ([8]; THP-1 cells, Supplementary Fig. 6f): no degradation of RIPK2 | ubiquitination of RIPK2 ([11]; any concentration (50, 100, 200 nM), up to 35 min): unable to induce ubiquitination
SMILES: Cc1ncsc1-c1ccc(CNC(=O)[C@H]2C[C@H](O)CN2C(=O)[C@@H](NC(=O)COCCOCCOCCOCCOc2cc3nccc(Nc4ccc5scnc5c4)c3cc2S(=O)(=O)C(C)(C)C)C(C)(C)C)cc1 [PROTAC_RIPK2_epi]
enrichment of RIPK2 in VHL immunoprecipitate [10]: did not influence the immune-captured proteins or enrich RIPK2 levels | RIPK2 levels [13]: neither the PROTAC_RIPK2_epi nor the RIPK2 ligand affected RIPK2 levels
